Results of several laboratories.
Lines come from different studies, so protocols differ.
Target: Serine/threonine-protein kinase Nek1 (NEK1, Homo sapiens, UniProt Q96PY6)
One construct used (Q96PY6 1-1258): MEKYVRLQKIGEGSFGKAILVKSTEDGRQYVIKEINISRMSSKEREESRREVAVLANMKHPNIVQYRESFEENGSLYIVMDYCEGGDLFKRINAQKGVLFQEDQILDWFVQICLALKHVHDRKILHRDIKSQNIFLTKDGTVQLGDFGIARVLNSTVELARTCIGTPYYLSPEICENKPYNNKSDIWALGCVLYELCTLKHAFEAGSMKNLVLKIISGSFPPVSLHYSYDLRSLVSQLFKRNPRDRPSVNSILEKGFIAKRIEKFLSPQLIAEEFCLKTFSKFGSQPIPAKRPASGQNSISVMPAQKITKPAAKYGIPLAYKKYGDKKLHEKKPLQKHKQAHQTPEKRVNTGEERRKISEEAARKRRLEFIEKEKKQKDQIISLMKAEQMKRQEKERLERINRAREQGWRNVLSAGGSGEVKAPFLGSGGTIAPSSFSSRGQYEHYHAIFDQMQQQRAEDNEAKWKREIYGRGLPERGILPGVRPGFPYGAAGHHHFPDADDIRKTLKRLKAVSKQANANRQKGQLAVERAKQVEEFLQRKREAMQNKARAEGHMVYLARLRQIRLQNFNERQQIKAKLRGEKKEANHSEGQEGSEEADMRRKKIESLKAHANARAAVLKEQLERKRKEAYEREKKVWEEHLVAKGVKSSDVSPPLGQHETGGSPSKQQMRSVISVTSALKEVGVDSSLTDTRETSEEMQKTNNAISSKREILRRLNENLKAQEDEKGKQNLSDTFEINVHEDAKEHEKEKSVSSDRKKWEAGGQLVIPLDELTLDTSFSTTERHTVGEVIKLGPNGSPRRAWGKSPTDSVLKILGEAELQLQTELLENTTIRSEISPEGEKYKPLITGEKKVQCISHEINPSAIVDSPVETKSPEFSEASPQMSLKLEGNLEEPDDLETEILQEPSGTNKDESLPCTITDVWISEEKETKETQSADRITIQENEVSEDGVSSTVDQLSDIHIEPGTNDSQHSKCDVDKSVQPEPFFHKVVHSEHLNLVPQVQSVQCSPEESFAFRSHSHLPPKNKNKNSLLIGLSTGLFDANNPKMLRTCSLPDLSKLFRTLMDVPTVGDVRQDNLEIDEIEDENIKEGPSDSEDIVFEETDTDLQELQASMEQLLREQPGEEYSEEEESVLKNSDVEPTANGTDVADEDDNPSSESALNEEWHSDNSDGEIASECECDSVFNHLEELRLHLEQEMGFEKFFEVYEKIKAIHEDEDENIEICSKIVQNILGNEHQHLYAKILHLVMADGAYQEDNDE

SMILES | test | test system | conditions | endpoint | value
CNC(=O)c1ccc(Nc2ncc(C(F)(F)F)c(NCc3nccnc3N(C)S(C)(=O)=O)n2)cc1 | cell-free assay, competition with immobilised ligand | – | 0.1 µM | remaining binding | 75%
CCN1CCN(Cc2ccc(NC(=O)c3ccc(C)c(/C=C/c4cnc5[nH]ccc5c4OC)c3)cc2C(F)(F)F)CC1 | target engagement in cells, inhibitor, chemoproteomics | A-375 | 0.5 µM | inhibition | -15.8%
CS(=O)(=O)CCNCc1ccc(-c2ccc3ncnc(Nc4ccc(OCc5cccc(F)c5)c(Cl)c4)c3c2)o1 | cell-free assay | – | 0.5 µM | remaining signal | 71.8%
CN1CC(Oc2cnc(C#N)cc2-c2ccn3nc(NC(=O)C4CC4)cc3c2)C1 | enzyme activity, inhibitor | – | 1 µM | inhibition | 8%
O=C(Nc1cnc(Oc2ccc(F)cc2)nc1)N1CCc2ncccc2[C@@H]1c1ccc(F)cc1 | cell-free assay, competition with immobilised ligand | – | 1 µM | remaining binding | 84%
N#CCCc1ccc2c(c1)-c1[nH]c3ccc([N+](=O)[O-])cc3c1CC(=O)N2 | cell-free assay | – | 0.5 µM | remaining signal | 132%
CCCCNc1ncc2c(-c3ccc(F)cc3)nn(C[C@H]3CC[C@H](N)CC3)c2n1 | target engagement in cells, inhibitor, chemoproteomics | – | 20 mM | inhibition | -3.7%
CCN1CCN(Cc2ccc(NC(=O)c3ccc(C)c(Oc4ccnc5[nH]ccc45)c3)cc2C(F)(F)F)CC1 | target engagement in cells, inhibitor, chemoproteomics | A-375 | 0.5 µM | inhibition | -10.4%
CC(C)(O)[C@H]1CC[C@H](Nc2ccc3ncc(-c4cccc(C(F)(F)F)c4)n3n2)CC1 | enzyme activity, inhibitor | – | 1 µM | remaining activity | 48.3%
C[C@@H]1CN(c2cc(-c3nn(C)c4ccc(OC5(C)CC5)cc34)ncn2)C[C@H](C)O1 | cell-free assay, competition with immobilised ligand | – | 1 µM | remaining binding | 83%
Nc1ncnc2occ(-c3ccc(NC(=O)Nc4cc(C(F)(F)F)ccc4F)cc3)c12 | cell-free assay, inhibitor | – | 20 µM | remaining signal | 22%
CC(C)(C)c1nc2c(s1)c1nc(N)ncc1c1ccc(NS(=O)(=O)c3c(F)cccc3F)c(F)c12 | enzyme activity, inhibitor, radiometric | – | 1 µM | remaining activity | 92%
COc1ccc(COc2ccc(Cc3cnc(N)nc3N)cc2OC)cc1 | cell-free assay | – | 0.5 µM | remaining signal | 95.6%
CCOCCn1cc(C(=O)Nc2ccc(-n3nc(-c4cccnc4)cc3C(F)(F)F)cn2)ccc1=O | cell-free assay, competition with immobilised ligand | – | 1 µM | remaining binding | 100%
Cn1cnc(Br)c1C1=CN(c2ncnc3[nH]cnc23)CCS1 | enzyme activity, inhibitor, radiometric | – | 2 µM | inhibition | 96.5%
COc1cccc2c(NCc3ccccc3)nc(-n3c(N)nc4ccccc43)nc12 | target engagement in cells, inhibitor, chemoproteomics | – | 20 mM | inhibition | -13%
C[C@H](c1ccc(F)cc1)N(Cc1cccc(C(=O)O)c1)C(=O)c1cnc2ccccc2c1 | cell-free assay, competition with immobilised ligand | – | 1 µM | remaining binding | 100%
COc1cc2ncnc(Nc3ccc(Oc4ccccc4)c(C)c3C)c2cc1OC | enzyme activity, inhibitor | – | 1 µM | inhibition | -2%
C[C@@H]1CN(c2cc(-c3n[nH]c4ccc(OC5(C)CC5)cc34)ncn2)C[C@H](C)O1 | cell-free assay, competition with immobilised ligand | – | 0.1 µM | remaining binding | 100%
Cc1ccc(Nc2nccc(N(C)c3ccc4c(C)n(C)nc4c3)n2)cc1S(N)(=O)=O | enzyme activity, inhibitor | – | 0.5 µM | remaining activity | 105%
CC(=O)N1CCC(c2ccc(C(=O)NC3=NCCN3)cc2C(F)(F)F)CC1 | cell-free assay, competition with immobilised ligand | – | 1 µM | remaining binding | 100%
O=C(Nc1cnn(-c2csc(C(=O)NC3COC3)c2)c1)Nc1ccccc1Cl | enzyme activity, inhibitor | – | 5 µM | remaining activity | 112%
